From PubChem BioAssay
CHRM5 agonist: agonists of human muscarinic M5 receptor (CHRM5); P08912; CHO-K1 hM5 cells, Fluo-8 calcium fluorescence; 0% DMSO wells, 100% maximal acetylcholine response; activation, % at 3 µM; actives 0.19% (n = 360,000);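 active means activation above the run's mean over test compounds plus 3 SD, cut at about 23% in these data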;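 further: signal is peak over basal fluorescence ratio across the kinetic read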
Target sequence (P08912 whole entry, looked up): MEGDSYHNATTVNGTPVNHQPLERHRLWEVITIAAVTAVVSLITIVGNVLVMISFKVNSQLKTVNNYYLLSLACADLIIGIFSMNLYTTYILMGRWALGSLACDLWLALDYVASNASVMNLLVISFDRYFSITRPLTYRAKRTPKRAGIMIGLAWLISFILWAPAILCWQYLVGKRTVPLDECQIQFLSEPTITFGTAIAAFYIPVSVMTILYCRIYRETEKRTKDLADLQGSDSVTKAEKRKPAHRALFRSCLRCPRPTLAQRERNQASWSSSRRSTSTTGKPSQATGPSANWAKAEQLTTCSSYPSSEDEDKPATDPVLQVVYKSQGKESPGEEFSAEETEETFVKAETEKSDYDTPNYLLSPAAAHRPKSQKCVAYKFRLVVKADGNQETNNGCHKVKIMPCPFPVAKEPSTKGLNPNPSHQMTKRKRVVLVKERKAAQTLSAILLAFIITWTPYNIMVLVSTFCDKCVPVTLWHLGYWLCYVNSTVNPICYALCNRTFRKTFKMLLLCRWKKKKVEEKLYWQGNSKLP
M4 PAM: potentiates acetylcholine response at human M4 receptor; CHO-K1 hM4/Gqi5, Fluo-8 calcium fluorescence, ACh EC20; 0% = ACh EC20, 100% = maximal ACh; activation, % at 3 µM; actives 0.4% (n = 360,000);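 active means activation above its plate's cutoff, the mean activation of sample wells plus 3 SD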
M4 ag: CHRM4 agonism in calcium assay | P08173 | CHO-K1 hM4/Gqi5, Fluo-8 calcium fluorescence; vehicle 0%, full acetylcholine response 100% | activation, % at 3 µM | actives 0.14% (n = 360,000);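 active means activation above the run mean over all test wells plus 3 SD, cut at about 32% in these data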;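 further: peak over basal fluorescence ratio per well then scaled between controls; 0% = DMSO wells and 100% = acetylcholine at EC100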
CHRM5 PAM: CHRM5 positive allosteric modulation. P08912. CHO-K1 hM5, Fluo-8 calcium, ACh EC20 PAM; 0% = ACh EC20, 100% = ACh EC100. activation, % at 3 µM. actives 0.3% (n = 360,000);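 active means activation above the run cutoff, the mean activation of all test compounds plus 3 SD, cut at about 18% in these data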
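Probe or stimulus: acetylcholine, EC20 level; Assay system: human M5 receptor in CHO-K1 cells; Schedule: compound preincubation 140 s before EC20 acetylcholine addition; Technique: intracellular calcium via Fluo-8 fluorescence; Dosing: single-point, 3 µM nominal; Read-out basis: percent activation from peak-over-basal fluorescence ratio, scaled EC20-to-EC100 acetylcholine; Repeats: one well per compound, no replicates.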
M5 antag: CHRM5 antagonism in calcium assay; P08912; actives 0.59% (n = 360,000); inhibition, % at 3 µM; CHO-hM5 cells, Fluo-8 calcium fluorescence, ACh EC80;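 active means inhibition above a per-plate cutoff, the mean of that plate's test compounds plus 3 SD, cut at about 27% in these data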;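 further: 0% = acetylcholine EC80 with DMSO and 100% = DMSO without agonist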
M4 antag: CHRM4 antagonism in calcium assay; actives 0.73% (n = 360,000); inhibition, % at 3 µM; CHO-hM4 cells, ACh EC80, Fluo-8 calcium fluorescence; P08173;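 active means inhibition above its plate's cutoff, the mean inhibition of sample wells plus 3 SD, cut at about 27% in these data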;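 further: 0% = acetylcholine EC80 with DMSO and 100% = DMSO without agonist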
Starred values were filed as active, the others as inactive. This is a sample that favours compounds with a hit; in the whole collection about 1.9% have one here.

SMILES | CHRM5 agonist | M4 PAM | M4 ag | CHRM5 PAM | M5 antag | M4 antag
CSc1ccc(CCNC(=O)Cn2ncc3c([nH]c4ccccc43)c2=O)cc1 | -4 | 15* | 2 | -3 | 19 | 16
CCCS(=O)(=O)n1nc(-c2ccc(OC)cc2)cc1N | -1 | -14 | 1 | -8 | 8 | 31*
COc1cccc2cc(C(=O)NCc3ccccn3)c(=O)oc12 | -2 | 22* | 2 | 1 | -2 | -1
Cc1csc2nc(COC(=O)c3ccc(Cl)c([N+](=O)[O-])c3)cc(=O)n12 | 1 | 3 | 1 | 1 | 10 | -2
CCOC(=O)c1cn(CC)c2cc(N3CCN(C)CC3)c(F)cc2c1=O | -3 | 3 | 1 | 6 | -5 | 4
CCCCn1c(N)c(N(CC(C)C)C(=O)c2oc3c(Cl)cccc3c2C)c(=O)[nH]c1=O | -1 | -2 | 3 | 1 | 7 | -10
S=C(NCCc1ccccc1)N1CCCC1 | -5 | -11 | 1 | 8 | 3 | -1
COC1CC(=O)C2OC(c3ccccc3)OCC2O1 (stereo not drawn) | 0 | -1 | 1 | 1 | -2 | 6
O=C(CSc1nc2ccccc2c(=O)n1CC1CCCO1)Nc1ccccc1Cl (stereo not drawn) | -1 | -3 | 5 | -2 | 9 | -7
O=C(NCc1ccccc1)C(c1ccco1)N(C(=O)c1ccccn1)c1ccccc1 (stereo not drawn) | -5 | -1 | 5 | -9 | 49* | -3
C=CCOc1ccc(/C=C/C(=O)OCC(=O)NCC(=O)Nc2c(C)cc(C)cc2C)cc1 | 4 | 7 | 2 | 5 | -5 | -9
C[C@@H]1CN(C(=O)c2cc(COc3cccc(C(F)(F)F)c3)on2)C[C@H](C)O1 | -2 | 16 | 4 | 1 | -15 | -3
COc1ccc(N(CC(=O)NCCc2ccccc2)C(=O)c2csnn2)cc1 | -3 | -3 | 2 | -11 | 32* | 0
COc1ccc(N2CCN(C(=O)COC(=O)/C=C/c3ccc(C(F)(F)F)cc3)CC2)cc1 | -1 | 0 | 1 | 8 | -12 | -2
CCCNNC(=O)C(O)(c1ccccc1)c1ccccc1 | 1 | 3 | 0 | -4 | -4 | -3
COc1cc(Cl)c(C)cc1NC(=O)CCN1C(=O)NC(C)(C)C1=O | 0 | 4 | 0 | 6 | -8 | -2
S=c1[nH]nc(-c2ccco2)n1-c1cccc2ccccc12 | 2 | 6 | 1 | 46* | 13 | 5
O=C1C2CCCCC2C(=O)N1c1ccc(NC2CCN(Cc3ccccc3)CC2)c([N+](=O)[O-])c1 (stereo not drawn) | -19 | -40 | 1 | -23 | 32* | 16
CC1(C(=O)NCc2ccccc2)CCC(=O)N1C1CCN(Cc2ccccc2)CC1 (stereo not drawn) | 0 | 2 | 1 | 0 | -1 | -3
COC(=O)[C@H](Cc1ccccc1)NC(=O)Cn1ccc(NC(=O)OCc2ccccc2)nc1=O | 1 | -2 | 3 | 3 | 7 | 3
CCC(Oc1nc2ccccc2nc1-c1ccccc1NC(C)=O)C(=O)c1ccccc1 (stereo not drawn) | 5 | 33* | -1 | -1 | -1 | 19
CC(=O)N1CCN(Cc2nc3cc(NC(=O)c4cccc(Br)c4)ccc3n2C)CC1 | 6 | -3 | 9 | -10 | 14 | 0
O=C(c1cccc(C(F)(F)F)c1)N1CCCCCC1 | -2 | -1 | 0 | -5 | -4 | -7
O=C(/C(N=Nc1cccc([N+](=O)[O-])c1)=C(/O)c1ccc(Br)cc1)C(F)(F)F | 4 | -16 | 17 | -20 | 24 | 37*
COC(=O)c1ccc2nc(-c3ccc(Cl)cc3)c(Cc3cccc(Cl)c3)n2c1 | -2 | -1 | 0 | -12 | 10 | 1
SMILES | CHRM5 agonist | M4 PAM | M4 ag | CHRM5 PAM | M5 antag | M4 antag
NC(=O)c1cc(S(=O)(=O)N2CCCC2)ccc1OCCOc1ccccc1F | 2 | 5 | 3 | -3 | 6 | 2
COc1ccc(N2CCN(C(=O)CN3CCN(C(c4ccccc4)c4ccccc4)CC3)CC2)cc1 | -9 | -15 | 0 | -13 | 4 | 28*
C(=C\c1ccccc1)/CN1CCN(C(CCc2ccccc2)c2nnnn2C2CCCC2)CC1 (stereo not drawn) | -6 | -16 | 2 | -18 | 16 | 17
N=C1/C(=C\c2coc3ccccc3c2=O)C(=O)N=C2SC=CN12 | 109* | -43 | 107* | -33 | 34* | 38*
O=C(O)C(Cc1c[nH]c2ccccc12)NS(=O)(=O)c1ccc(F)cc1 (stereo not drawn) | 1 | -6 | 1 | 0 | -7 | 2
COCCC(=O)Nc1ccc2c(c1)CN(C(=O)c1ccc(CSC)o1)CC2 | 0 | 2 | 1 | -6 | -2 | -9
CN(C)NC(=S)NC1CCS(=O)(=O)C1 (stereo not drawn) | 4 | 5 | 0 | 21* | -10 | -9
O=C(Cn1c(=O)c2cccn2c2ccc(F)cc21)N1CCN(c2ccc(F)cc2)CC1 | -2 | -5 | 2 | -10 | 28* | 3
COc1ccccc1N(C)S(=O)(=O)c1ccc(C(=O)N(C)Cc2ccc(Cl)s2)cc1 | -2 | 2 | 13 | -11 | 14 | -5
COc1ccc(N2C(=O)c3cccc4c(N(C)CCO)ccc(c34)C2=O)cc1 | 24* | 1 | 7 | -9 | 7 | 1
C/C(=N/NC(=O)Nc1ccccc1)c1ccc(C)cc1 | -3 | 7 | 1 | -3 | 13 | -5
COc1ccc(-c2csc(N(CCCN(C)C)C(=O)c3ccc(Br)cc3)n2)cc1 | -6 | 47* | 16 | -4 | 4 | 23
CSCCC(NC(=O)c1ccco1)C(=O)N(C)CC(=O)Nc1c(Cl)cccc1Cl (stereo not drawn) | 4 | 15 | 2 | 13 | -3 | 0
COc1ccccc1C(=O)N(CCC1CCCN1C)c1nc2ccccc2s1 (stereo not drawn) | -10 | -25 | 20 | -19 | 27* | 11
Cc1c(C)c2ccc(O)c(CN3CCCC3)c2oc1=O | -4 | 8 | 0 | 4 | 2 | 1
COc1ccccc1CNC(=O)c1c(N)n(CCCN2CCOCC2)c2nc3ccccc3nc12 | 5 | -10 | 32 | -12 | 25 | 34*
O=C1CN(C(=O)c2c(F)cccc2F)C(c2ccc(F)cc2)c2cc(F)ccc2N1 (stereo not drawn) | 2 | 2 | 7 | -1 | -1 | -14
COC(=O)c1cc(Cn2nc(C(=O)O)c3ccccc3c2=O)oc1C | -4 | -2 | 1 | 3 | 0 | -2
